The subject of data set [1] is NCI-H1975. Briefly: Induction of cell cycle arrest in human NCI-H1975 cells assessed as accumulation of cells at S phase at 0.125 uM incubated for 48 hrs by propidium iodide staining based flow cytometry analysis (reference value: 11.72%). It counts as functional.
The subject of data set [2] is NCI-H1975. Briefly: Induction of apoptosis in human NCI-H1975 cells assessed as late apoptotic cells at 0.125 uM incubated for 48 hrs by AnnexinV/FITC and propidium iodide staining based flow cytometry analysis (reference value: 0.73%). It counts as functional.
Data set [3] in a line: AUC (0 to t) in Sprague-Dawley rat at 25 mg/kg, iv measured for 24 hrs by LC-MS/MS analysis. It counts as ADME, organism-based. Further details: dose 25 mg/kg, time 24 hrs. To be noted: in vivo. The procedure, abridged: (§1)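 Male Sprague-Dawley rats (200 ± 20 g), acclimatised 1 week at 25 ± 2 °C, 50-60% RH; six rats given 25 mg/kg by tail vein. Retro-orbital blood into heparin at 10, 20, 40 min and 1, 2, 3, 4, 6, 8, 12, 24 h. Plasma ethyl acetate-extracted and quantified by LC-MS/MS, transition m/z 485.3/452.3.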

Data set [4] concerns the target Epidermal growth factor receptor (Homo sapiens, UniProt P00533, L858R/T790M). As to the kind of experiment: Inhibition of EGFR L858R/T790M double mutant (unknown origin) measured after 60 mins by ADP-Glo kinase based luminescence assay.
The nature of data set [5]: Selectivity index, ratio of IC50 for human A-431 cells harboring wild type EGFR (unknown origin) to IC50 for human NCI-H1975 cells harboring EGFR L858R/T790M mutant.
In data set [6] the test system is NCI-H1975. Briefly: Antiproliferative activity against human NCI-H1975 cells harboring EGFR L858R/T790M mutant assessed as reduction in cell viability incubated for 72 hrs by CCK8 assay. Conditions: NCI-H1975, 72 h. It counts as functional, cell-based. The procedure, abridged:
(§2)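 Cells kept as monolayers at 37 °C, 5% CO2, seeded 3000-4000/well for 12 h, then exposed to compounds for 72 h. CCK-8 added for 1-2 h at 37 °C, absorbance read at 450 nm. Each dose run in triplicate, experiment repeated at least three times. IC50 taken from dose-response curves.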

Data set [7] is described as follows: Clearance in Sprague-Dawley rat at 25 mg/kg, iv measured for 24 hrs by LC-MS/MS analysis. To be noted: in vivo. It counts as ADME, organism-based. The procedure, abridged:
as §1

In data set [8] the test system is NCI-H1975. As to the kind of experiment: Induction of cell cycle arrest in human NCI-H1975 cells assessed as accumulation of cells at G2/M phase at 0.125 uM incubated for 48 hrs by propidium iodide staining based flow cytometry analysis (reference value: 30.23%). It counts as functional.
For data set [9], the system named is NCI-H1975. Briefly: Induction of apoptosis in human NCI-H1975 cells assessed as viable cells at 0.5 uM incubated for 48 hrs by AnnexinV/FITC and propidium iodide staining based flow cytometry analysis (reference value: 94.9%). It counts as functional. To be noted: read-out: Activity.
Data set [10] concerns NCI-H1975. Briefly: Induction of apoptosis in human NCI-H1975 cells assessed as early apoptotic cells at 0.5 uM incubated for 48 hrs by AnnexinV/FITC and propidium iodide staining based flow cytometry analysis (reference value: 1.39%). It counts as functional.
The subject of the next data set is ASPC1. As to the kind of experiment: Antiproliferative activity against human ASPC1 cells assessed as reduction in cell viability incubated for 72 hrs by CCK8 assay. It counts as functional, cell-based. Conditions: ASPC1, 72 h. The procedure, abridged: as §2
Data set [11] can be described thus: Cytotoxicity against human HBE cells assessed as reduction in cell viability incubated for 72 hrs by CCK8 assay. It counts as cell-based. The procedure, abridged:
as §2

The test system of data set [12] is NCI-H1975. Briefly: Induction of morphological changes in human NCI-H1975 cells assessed as nuclear fragmentation at 0.5 to 2 uM incubated for 48 hrs under natural light by DAPI staining based fluorescence microscopic analysis. It counts as functional, cell-based. To be noted: dose 0.5-2 µM. The procedure, abridged: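 H1975 cells seeded at about 2 × 10⁵/well for 12 h, then treated. Cells fixed in 10% formaldehyde for 10 min, stained with DAPI for 10 min at room temperature and examined by fluorescence microscopy. Cell shape was also viewed under natural light.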

Data set [13] addresses Epidermal growth factor receptor (Homo sapiens, UniProt P00533). As to the kind of experiment: Inhibition of wild type EGFR (unknown origin) measured after 60 mins by ADP-Glo kinase based luminescence assay.

From ChEMBL document CHEMBL4831496, “Noncovalent EGFR T790M/L858R inhibitors based on diphenylpyrimidine scaffold: Design, synthesis, and bioactivity evaluation for the treatment of NSCLC” (Eur J Med Chem, 2021) come the findings set out here.

Active and inactive are the calls of the source. The calls are words filed in the database; no cut-off is given here.

Epidermal growth factor receptor (Homo sapiens, UniProt P00533), sequence (P00533 whole entry): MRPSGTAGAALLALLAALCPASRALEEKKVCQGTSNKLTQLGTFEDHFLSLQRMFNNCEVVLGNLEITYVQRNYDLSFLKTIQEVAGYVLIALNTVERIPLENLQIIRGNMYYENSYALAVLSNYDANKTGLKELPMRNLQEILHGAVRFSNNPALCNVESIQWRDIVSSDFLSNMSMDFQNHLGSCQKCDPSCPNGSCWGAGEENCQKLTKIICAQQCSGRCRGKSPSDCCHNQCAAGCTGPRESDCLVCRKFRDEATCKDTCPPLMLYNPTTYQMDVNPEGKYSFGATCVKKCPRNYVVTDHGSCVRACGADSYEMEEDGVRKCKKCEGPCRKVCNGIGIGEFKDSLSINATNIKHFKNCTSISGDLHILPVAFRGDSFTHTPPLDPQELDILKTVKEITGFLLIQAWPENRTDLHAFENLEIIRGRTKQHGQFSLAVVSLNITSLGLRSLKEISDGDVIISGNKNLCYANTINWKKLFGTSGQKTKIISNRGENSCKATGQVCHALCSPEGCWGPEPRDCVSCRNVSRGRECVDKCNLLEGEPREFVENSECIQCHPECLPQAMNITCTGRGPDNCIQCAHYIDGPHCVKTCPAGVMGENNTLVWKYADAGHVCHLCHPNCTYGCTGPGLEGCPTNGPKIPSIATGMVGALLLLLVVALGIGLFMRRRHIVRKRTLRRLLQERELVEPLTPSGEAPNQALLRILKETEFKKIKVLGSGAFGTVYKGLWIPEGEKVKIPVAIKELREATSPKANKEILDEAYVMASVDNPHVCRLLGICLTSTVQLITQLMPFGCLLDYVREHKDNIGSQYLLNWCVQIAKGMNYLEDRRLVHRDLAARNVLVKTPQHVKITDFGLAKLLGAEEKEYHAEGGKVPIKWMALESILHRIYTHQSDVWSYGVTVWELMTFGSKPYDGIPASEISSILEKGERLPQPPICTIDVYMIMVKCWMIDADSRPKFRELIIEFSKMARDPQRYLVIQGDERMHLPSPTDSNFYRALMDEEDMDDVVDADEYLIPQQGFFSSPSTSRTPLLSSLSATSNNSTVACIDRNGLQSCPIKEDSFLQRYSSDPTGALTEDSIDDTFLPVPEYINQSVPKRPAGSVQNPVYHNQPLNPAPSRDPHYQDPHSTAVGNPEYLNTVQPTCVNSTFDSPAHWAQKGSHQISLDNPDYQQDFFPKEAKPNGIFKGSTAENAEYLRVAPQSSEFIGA
Epidermal growth factor receptor (Homo sapiens, UniProt P00533, L858R/T790M), sequence (P00533 25-1210 T790M/L858R limits assumed): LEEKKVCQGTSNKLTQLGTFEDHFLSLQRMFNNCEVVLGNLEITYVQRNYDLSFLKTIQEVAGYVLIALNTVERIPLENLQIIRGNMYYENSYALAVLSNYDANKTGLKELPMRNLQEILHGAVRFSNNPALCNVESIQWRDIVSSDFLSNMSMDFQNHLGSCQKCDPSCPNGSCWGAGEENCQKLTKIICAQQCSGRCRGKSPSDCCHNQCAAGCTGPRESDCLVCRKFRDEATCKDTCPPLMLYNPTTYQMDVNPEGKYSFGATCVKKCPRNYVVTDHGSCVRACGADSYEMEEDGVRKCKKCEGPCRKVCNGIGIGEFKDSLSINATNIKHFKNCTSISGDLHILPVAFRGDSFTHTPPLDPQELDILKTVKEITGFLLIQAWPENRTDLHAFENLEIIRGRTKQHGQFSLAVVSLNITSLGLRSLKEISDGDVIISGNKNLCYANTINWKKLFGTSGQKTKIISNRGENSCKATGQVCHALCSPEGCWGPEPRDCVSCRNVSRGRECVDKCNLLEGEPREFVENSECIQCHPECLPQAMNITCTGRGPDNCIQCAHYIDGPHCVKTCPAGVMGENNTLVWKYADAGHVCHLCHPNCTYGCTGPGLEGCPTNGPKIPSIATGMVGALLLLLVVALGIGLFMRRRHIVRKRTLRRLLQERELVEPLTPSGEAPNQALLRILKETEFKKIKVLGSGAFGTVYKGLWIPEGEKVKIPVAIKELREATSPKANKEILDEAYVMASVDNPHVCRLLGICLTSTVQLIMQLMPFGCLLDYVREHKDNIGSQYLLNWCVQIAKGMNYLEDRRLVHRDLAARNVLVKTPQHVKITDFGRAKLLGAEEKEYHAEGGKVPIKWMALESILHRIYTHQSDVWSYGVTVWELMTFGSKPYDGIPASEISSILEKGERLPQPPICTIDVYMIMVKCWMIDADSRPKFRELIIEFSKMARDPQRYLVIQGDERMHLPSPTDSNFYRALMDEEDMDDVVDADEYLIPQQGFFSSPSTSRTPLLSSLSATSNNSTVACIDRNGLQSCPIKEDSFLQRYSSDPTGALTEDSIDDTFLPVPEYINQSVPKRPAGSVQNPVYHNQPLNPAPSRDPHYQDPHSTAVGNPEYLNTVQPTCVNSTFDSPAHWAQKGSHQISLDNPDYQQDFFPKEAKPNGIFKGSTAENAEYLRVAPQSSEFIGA

As for `O=C(NO)c1ccccc1Nc1nc(Nc2ccc(OCCN3CCOCC3)cc2)ncc1Cl`, the Activity with NCI-H1975 [1] is given as 15.08%; in the data set on NCI-H1975 [2], 0.31%; in the data set on NCI-H1975 [8], 64.66%; in the data set with NCI-H1975 [10], 15.53%. The AUC(0-t) at 24 h in data set [3] turned out to be 37600 ng·h/mL. Further, the IC50 in data set [4] came out at 1.1 nM; in the data set on NCI-H1975 [6], 97.8 nM; in the data set on ASPC1, 169 nM; in data set [11], 23.6 µM; in data set [13], 47.7 nM. In [5], the “Ratio IC50” value is on record as 10.9. This compound also showed a clearance in [7] of 9.23 mL/min/kg. Also, the viability at 0.5 µM in the data set with NCI-H1975 [9] was found to be 83.8%. In addition, the outcome with NCI-H1975 [12] was Active.
